Data as given in ChEMBL document CHEMBL1133118 (J Med Chem, 2000).
Values belong to the molecule of their own block, whether it stands above or below them.

What was measured:
[1] = molecular target: Adenosine receptors; A2b & A3 (Homo sapiens) (UniProt P29275+P0DMS8); test: Ratio of binding affinity of human A2B receptor to that of human A3 receptor; type: protein assay
Procedure, shortened: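 Ki ratio, n=3-6, 6–8 concentrations. A2B in HEK-293 membranes (20 μg): 40 nM [3H]DPCPX, 50 mM Tris HCl, 10 mM MgCl2, 1 mM EDTA, 0.1 mM benzamidine pH 7.4, 2 IU/mL adenosine deaminase, 60 min at 25 °C, nonspecific with 100 μM NECA. A3 in CHO membranes (50 μg): 1 nM [3H]MRE3008-F20, 120 min at 4 °C.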

[2] = molecular target: T1, Adenosine receptor A3 (Homo sapiens) (UniProt P0DMS8); details: CHO, 1 uM
T1 sequence (whole entry): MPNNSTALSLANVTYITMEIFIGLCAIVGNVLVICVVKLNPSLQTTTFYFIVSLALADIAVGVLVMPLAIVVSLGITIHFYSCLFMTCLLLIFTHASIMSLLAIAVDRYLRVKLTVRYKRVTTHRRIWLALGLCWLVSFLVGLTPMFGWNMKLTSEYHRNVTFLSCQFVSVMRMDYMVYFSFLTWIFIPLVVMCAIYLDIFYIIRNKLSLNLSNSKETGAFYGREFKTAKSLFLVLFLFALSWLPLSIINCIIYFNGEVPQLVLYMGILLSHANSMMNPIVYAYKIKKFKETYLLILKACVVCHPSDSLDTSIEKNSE

Adenosine receptor A2a [3] = molecular target: T2, Adenosine receptor A2a (Homo sapiens, UniProt P29274); test: Displacement of [3H]-SCH- 58261 from human adenosine A2A receptor expressed in CHO cells; range 160-210; type: cell-based
T2 sequence (P29274 whole entry): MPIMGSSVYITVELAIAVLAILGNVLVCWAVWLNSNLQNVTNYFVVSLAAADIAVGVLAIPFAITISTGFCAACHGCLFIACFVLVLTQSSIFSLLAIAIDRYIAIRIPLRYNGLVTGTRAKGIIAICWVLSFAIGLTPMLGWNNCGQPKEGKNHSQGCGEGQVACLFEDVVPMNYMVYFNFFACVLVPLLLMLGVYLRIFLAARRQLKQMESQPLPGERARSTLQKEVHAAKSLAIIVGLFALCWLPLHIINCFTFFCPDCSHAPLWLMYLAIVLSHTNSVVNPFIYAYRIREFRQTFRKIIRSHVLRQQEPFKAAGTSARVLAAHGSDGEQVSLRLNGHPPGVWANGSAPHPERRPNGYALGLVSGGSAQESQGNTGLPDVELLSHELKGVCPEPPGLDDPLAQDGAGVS
Procedure, shortened: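 CHO membranes expressing human A2A receptor (50 μg protein) in 50 mM Tris HCl, 10 mM MgCl2, pH 7.4, competed against [3H]SCH 58261. At least 6–8 test concentrations were used, with 60 min incubation at 25 °C. Nonspecific binding defined by 50 μM NECA; n=3-6.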

[4] = molecular target: Adenosine receptors; A1 & A3 (Homo sapiens) (UniProt P30542+P0DMS8); test: Ratio of binding affinity of human A1 receptor to that of human A3 receptor; type: protein assay
Procedure, shortened: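 Ki ratio from displacement in CHO membranes, 6–8 concentrations, n=3-6, filtration counting. A1: 1 nM [3H]DPCPX, 50 μg protein, 120 min at 25 °C, nonspecific with 10 μM CHA. A3: 1 nM [3H]MRE3008-F20, 50 μg protein, Tris/10 mM MgCl2 pH 7.4, 120 min at 4 °C, nonspecific with 1 μM MRE3008-F20.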

Adenosine receptor A3 [5] = molecular target: T3, Adenosine receptor A3 (Homo sapiens, UniProt P0DMS8); test: Inhibition of cAMP accumulation in CHO cells expressing human adenosine A3 receptor; range 10.8-21.5; type: functional, cell-based
T3 sequence (P0DMS8 whole entry): T1 sequence (whole entry)

Adenosine receptor A2b [6] = molecular target: T4, Adenosine receptor A2b (Homo sapiens, UniProt P29275); test: Displacement of [3H]DPCPX from Adenosine A2b receptor expressed in […]; range 107-210; type: cell-based
T4 sequence (P29275 whole entry): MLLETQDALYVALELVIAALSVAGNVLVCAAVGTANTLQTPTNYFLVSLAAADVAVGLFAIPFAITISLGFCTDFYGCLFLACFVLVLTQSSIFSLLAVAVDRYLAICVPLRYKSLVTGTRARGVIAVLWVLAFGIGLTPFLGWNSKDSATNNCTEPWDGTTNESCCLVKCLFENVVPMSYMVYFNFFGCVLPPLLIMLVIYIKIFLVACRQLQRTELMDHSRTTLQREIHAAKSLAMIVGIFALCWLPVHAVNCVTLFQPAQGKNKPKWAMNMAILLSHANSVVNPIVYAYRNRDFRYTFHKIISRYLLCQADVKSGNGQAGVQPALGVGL

Adenosine receptor A3 [7] = molecular target: T3, Adenosine receptor A3; test: Displacement of [3H]MRE3008-F20 from human adenosine A3 receptor expressed in CHO cells; range 1.42-1.79; type: cell-based
Adenosine receptor A2b [8] = molecular target: T4, Adenosine receptor A2b; test: Displacement of [3H]-DPCPX from Adenosine A2b receptor expressed in […]; range 7.4-11.3; type: cell-based
Adenosine receptor A1 [9] = molecular target: T5, Adenosine receptor A1 (Homo sapiens, UniProt P30542); test: Displacement of [3H]DPCPX from human adenosine A1 receptor expressed in CHO cells; range 1.72-2.36; type: cell-based
T5 sequence (P30542 whole entry): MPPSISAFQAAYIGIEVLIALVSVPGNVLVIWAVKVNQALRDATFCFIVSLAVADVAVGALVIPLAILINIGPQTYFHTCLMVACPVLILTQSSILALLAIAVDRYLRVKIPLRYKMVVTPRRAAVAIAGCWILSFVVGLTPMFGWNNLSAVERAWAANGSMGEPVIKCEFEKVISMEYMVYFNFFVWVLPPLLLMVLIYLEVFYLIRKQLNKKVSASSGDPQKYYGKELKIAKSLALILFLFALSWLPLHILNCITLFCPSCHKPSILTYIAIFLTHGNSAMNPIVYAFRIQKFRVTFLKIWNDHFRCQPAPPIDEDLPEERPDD

[10] = molecular target: T1, Adenosine receptor A3 (Homo sapiens); test: Percent reversal of 100 nM IB-MECA-inhibited cAMP accumulation in CHO cells expressing human adenosine A3 receptor at 1 uM; type: functional, cell-based
Procedure, shortened: (§1)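 CHO cells stably expressing human A3 receptor; membranes in 50 mM Tris HCl, 10 mM MgCl2, 1 mM EDTA pH 7.4 with 5 μM GTP, 0.5 mM […] and 2.0 IU/mL adenosine deaminase. Preincubated 10 min at 37 °C, then IB-MECA (100 nM) and/or antagonist with 1 mM ATP and 10 μM forskolin for 10 min. Boiled 2 min. cAMP read by [3H]cAMP competition with adrenal binding protein.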

Adenosine receptor A3 [11] = molecular target: T3, Adenosine receptor A3; test: Displacement of [3H]MRE3008-F20 from human adenosine A3 receptor expressed in CHO cells; range 664-738; type: cell-based
Adenosine receptor A3 [12] = molecular target: T3, Adenosine receptor A3; test: Inhibition of cAMP accumulation in CHO cells expressing human adenosine A3 receptor; range 2.5-9.3; type: functional, cell-based
Adenosine receptor A3 [13] = molecular target: T3, Adenosine receptor A3; test: Displacement of [3H]MRE3008-F20 from human adenosine A3 receptor expressed in CHO cells; range 0.51-0.70; type: cell-based
Adenosine receptor A2b [14] = molecular target: T4, Adenosine receptor A2b; test: Displacement of [3H]DPCPX from Adenosine A2b receptor expressed in […]; range 188-320; type: cell-based
Procedure, shortened: (§2)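 Human recombinant A2B receptor was expressed in HEK-293 cell membranes (20 μg protein). Incubated with 40 nM [3H]DPCPX in 50 mM Tris HCl, 10 mM MgCl2, 1 mM EDTA, 0.1 mM benzamidine, pH 7.4, with 2 IU/mL adenosine deaminase, at least 6–8 test concentrations, 60 min, 25 °C. Nonspecific binding was taken with 100 μM NECA; n=3-6.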

Adenosine receptor A2a [15] = molecular target: T2, Adenosine receptor A2a; test: Displacement of [3H]-SCH- 58261 from human adenosine A2A receptor expressed in CHO cells; range 0.65-1.06; type: cell-based
Procedure, shortened: (§3)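 Membranes from CHO cells stably expressing human A2A receptor, grown in DMEM/F12 without nucleosides, resuspended in 50 mM Tris HCl, 10 mM MgCl2, pH 7.4; 50 μg protein/assay. Competition with [3H]SCH 58261 at 6–8 or more compound concentrations, 60 min at 25 °C; nonspecific binding with 50 μM NECA. Filtration on GF/B filters, scintillation counting; n=3-6.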

Adenosine receptor A3 [16] = molecular target: T3, Adenosine receptor A3; test: Displacement of [3H]MRE3008-F20 from human adenosine A3 receptor expressed in CHO cells; range 691-952; type: cell-based
Adenosine receptor A1 [17] = molecular target: T5, Adenosine receptor A1; test: Displacement of [3H]DPCPX from human adenosine A1 receptor expressed in CHO cells; range 4.72-6.23; type: cell-based
[18] = molecular target: T1, Adenosine receptor A3 (Homo sapiens); test: Percentage of blockade by 1 uM of the inhibition by 100 nM IB-MECA-inhibited cAMP accumulation in CHO cells expressing human adenosine A3 receptor.; type: functional, cell-based; procedure, shortened: as §1
Adenosine receptor A2b [19] = molecular target: T4, Adenosine receptor A2b; test: Displacement of [3H]-DPCPX from Adenosine A2b receptor expressed in CHO cells; range 8-18; type: cell-based; details: in the assay text read “HEK-293 cells” for “CHO cells”; procedure, shortened: as §2
Adenosine receptor A3 [20] = molecular target: T3, Adenosine receptor A3; test: Inhibition of cAMP accumulation in CHO cells expressing human adenosine A3 receptor; range 1.1-3.8; type: functional, cell-based
Adenosine receptor A1 [21] = molecular target: T5, Adenosine receptor A1; test: Displacement of [3H]DPCPX from human adenosine A1 receptor expressed in CHO cells; range 6.5-8.7; type: cell-based
Adenosine receptor A2a [22] = molecular target: T2, Adenosine receptor A2a; test: biochemical
[23] = molecular target: T1, Adenosine receptor A3 (Homo sapiens); test: Percent reversal of 100 nM IB-MECA-inhibited cAMP accumulation in CHO cells expressing human adenosine A3 receptor at 1 uM; range 92-102; type: functional, cell-based; procedure, shortened: as §1
Adenosine receptor A2b [24] = molecular target: T4, Adenosine receptor A2b; test: Displacement of [3H]DPCPX from Adenosine A2b receptor expressed in […]; range 19-27; type: cell-based
Adenosine receptor A2a [25] = molecular target: T2, Adenosine receptor A2a; test: Displacement of [3H]-SCH- 58261 from human adenosine A2A receptor expressed in CHO cells; range 85-164; type: cell-based; procedure, shortened: as §3
[26] = molecular target: T1, Adenosine receptor A3 (Homo sapiens); details: CHO, 1 uM; remark: listed apart in the source
Adenosine receptor A1 [27] = molecular target: T5, Adenosine receptor A1; test: Displacement of [3H]DPCPX from human adenosine A1 receptor expressed in CHO cells; range 83-120; type: cell-based
Adenosine receptor A2b [28] = molecular target: T4, Adenosine receptor A2b; test: Displacement of [3H]DPCPX from Adenosine A2b receptor expressed in […]; range 55-68; type: cell-based; procedure, shortened: as §2
Adenosine receptor A3 [29] = molecular target: T3, Adenosine receptor A3; test: Displacement of [3H]MRE3008-F20 from human adenosine A3 receptor expressed in CHO cells; range 33-48; type: cell-based
Adenosine receptor A3 [30] = molecular target: T3, Adenosine receptor A3; test: Inhibition of cAMP accumulation in CHO cells expressing human adenosine A3 receptor; type: functional, cell-based
Adenosine receptor A2b [31] = molecular target: T4, Adenosine receptor A2b; test: Displacement of [3H]DPCPX from Adenosine A2b receptor expressed in […]; range 70-94; type: cell-based
Adenosine receptor A3 [32] = molecular target: T3, Adenosine receptor A3; test: Displacement of [3H]MRE3008-F20 from human adenosine A3 receptor expressed in CHO cells; […]; type: cell-based

SMILES: CC(C)CCn1cc2c(nc(N)n3nc(-c4ccco4)nc23)n1
- Ki (Adenosine receptor A2b [8]): 0.0091 µM
- Ratio [1]: 0.013
- Ki (Adenosine receptor A1 [9]): 0.002 µM
- inhibition [10]: 14%
- Ratio [4]: 0.002
- Ki (Adenosine receptor A3 [11]): 0.7 µM

SMILES: CC(C)=CCn1cc2c(nc(N)n3nc(-c4ccco4)nc23)n1
- Ratio [1]: 0.014
- Ki (Adenosine receptor A2a [15]): 0.0008 µM
- Ki (Adenosine receptor A3 [16]): 0.811 µM
- Ratio [4]: 0.006
- Ki (Adenosine receptor A1 [17]): 0.00542 µM
- inhibition [18]: 12%
- Ki (Adenosine receptor A2b [19]): 0.012 µM

SMILES: COc1ccc(NC(=O)Nc2nc3ccc(Cl)cc3c3nc(-c4ccco4)nn23)cc1
- Ratio [1]: 158
- IC50 (Adenosine receptor A3 [20]): 0.002 µM
- Ki (Adenosine receptor A1 [21]): 0.0076 µM
- Ratio [4]: 43
- Ki (Adenosine receptor A2a [22]): 0.0094 µM
- inhibition [23]: 97%
- Ki (Adenosine receptor A2b [24]): 0.022 µM

SMILES: CC(C)CCn1cc2c(nc(NC(=O)Nc3cccc(Cl)c3)n3nc(-c4ccco4)nc23)n1
- Ratio [1]: 1.5
- Ki (Adenosine receptor A2a [25]): 0.115 µM
- inhibition [26]: 45%
- Ratio [4]: 2.5
- Ki (Adenosine receptor A1 [27]): 0.1 µM
- Ki (Adenosine receptor A2b [28]): 0.061 µM
- Ki (Adenosine receptor A3 [29]): 0.04 µM

Further lines, results first:

- Ratio [1]: 93.7
- inhibition [2]: 68%
- Ki (Adenosine receptor A2a [3]): 0.18 µM
- Ratio [4]: 155
- IC50 (Adenosine receptor A3 [5]): 0.0148 µM
- Ki (Adenosine receptor A2b [6]): 0.15 µM
- Ki (Adenosine receptor A3 [7]): 0.0016 µM
SMILES: CCn1cc2c(nc(NC(=O)Nc3cccc(Cl)c3)n3nc(-c4ccco4)nc23)n1

- IC50 (Adenosine receptor A3 [12]): 0.0048 µM
- Ratio [1]: 408
- Ki (Adenosine receptor A3 [13]): 0.0006 µM
- Ratio [4]: 1710
- Ki (Adenosine receptor A2b [14]): 0.245 µM
SMILES: CCn1cc2c(nc(NC(=O)Nc3ccc(OC)cc3)n3nc(-c4ccco4)nc23)n1

- Ratio [1]: 82.6
- IC50 (Adenosine receptor A3 [30]): 0.0139 µM
- Ki (Adenosine receptor A2b [31]): 0.081 µM
- Ratio [4]: 205
- Ki (Adenosine receptor A3 [32]): 0.00098 µM
SMILES: COc1ccc(NC(=O)Nc2nc3nn(CCc4ccccc4)cc3c3nc(-c4ccco4)nn23)cc1
